The source of these data is article PMC7606181 (Acta Pharmaceutica Sinica. B, 2019).

Series [1] can be described thus: Long-term stability in water at 4 °C. In kind it is physicochemical. In a few lines:
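Micelle solutions at 0.5 mg/mL in water were stored at 4 °C, alongside a TPGS-stabilised prodrug formulation as control. Appearance and particle size were recorded until precipitation appeared.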

Series [2] relates to red blood cell (RBC) suspension from mouse. Briefly: Hemolysis assay. In kind it is cell-based. To be noted: 0.3% Triton.
Series [3] concerns MMP-9. To be noted: cited from earlier work.
For series [4], the system named is 4T1 tumor-bearing mice. Briefly: In vivo tumor-targeting assay and biodistribution. To be noted: i.v. On the set-up: species or system BALB/c mice. In a few lines:
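Female BALB/c mice (about 5 weeks) carried mammary-pad 4T1 tumours (1 × 10^6 cells) and were used on day 10. Groups (n = 9) got PBS, DiD-loaded micelles or free DiD in propylene glycol/PBS 1:1, at 20 μg DiD per mouse via tail vein. Whole-body imaging at 1–24 h; ex vivo organ imaging at 4, 8 and 24 h (3 per point); confocal of 24 h tumour sections.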

The subject of series [5] is MMP-9. Description: Detection of MMP-9 by Western blot in 4T1 cells. The format is cell-based, mouse. To be noted: 24 h, LT 100 μg/mL, LMWH 60 μg/mL. In a few lines: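 4T1 cells at about 60% confluency were exposed for 24 h to fresh medium containing test agents or PBS. Lysates were centrifuged at 15,700×g, 4 °C, 15 min. Supernatant proteins were run on 6% SDS-PAGE and blotted to PVDF. Blots were probed with MMP-9 antibody and HRP-labelled anti-goat secondary, then imaged.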
(Immunoblotting shows a protein as a band on a membrane.)

For series [6], the system named is platelets adhering to 4T1 cells. Description: Interaction of tumor cells with platelets. The format is cell-based, mouse. To be noted: LMWH-equivalent 80 μg/mL, compared with PBS group. In a few lines:
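4T1 cells at about 80% confluency were pre-incubated 20 min with test agents or PBS (LMWH-equivalent 80 μg/mL). Washed platelets from fresh blood were labelled with 5 μmol/L calcein AM, added, and co-cultured 2 h. After washing, cells were lysed in DMSO and fluorescence read at Ex 490 / Em 515 nm.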

The nature of series [7]: Content of GEM. In kind it is physicochemical. To be noted: toluidine blue spectrophotometry. The gist of the method:
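LMWH content: samples at 40 μg/mL were mixed with 0.005% toluidine blue in PBS (pH 7.4) and shaken 30 s. Hexane was added and shaken 1 min, and the aqueous layer was read at 630 nm. GEM content: acid/CuCl2 hydrolysis at 70 °C for 12 h, then filtration and C18 HPLC. Mobile phase was ammonium acetate pH 5.7/methanol 90:10 at 1 mL/min, UV 268 nm.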

For series [8], the system named is 4T1 cells. Description: Cytotoxicity MTT assay. In kind it is cell-based, mouse. Background: Tetrazolium assays rely on reduction of a dye to a coloured formazan, in cell work by metabolically active cells.
Series [9] in a line: Pharmacokinetic assay. The format is in vivo, BALB/c mice.
For series [10], the system named is 4T1 cells. Description: Scratch healing assay. The format is cell-based, mouse. To be noted: 12 h. In a few lines:
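4T1 monolayers at about 90% confluence were scratched in a straight line and rinsed with PBS. They were then incubated 12 h in medium with PBS or test agents (GEM-equivalent 0.1 μg/mL). Images were taken at 0 and 12 h, and healing rate was calculated by image analysis.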

Series [11] is described as follows: Hematological analysis and serum biochemical analysis. To be noted: mice, i.v., GEM-equivalent 4 mg/kg, 5 times. The format is in vivo, BALB/c mice. In a few lines: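 Mice were split into 4 groups (n = 3): PBS or test preparations i.v. at GEM-equivalent 4 mg/kg, every 2 days for 5 doses. After treatment, blood was taken for haematology and serum for biochemistry.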

A short description of series [12]: HE staining of major organs. The format is in vivo, BALB/c mice. To be noted: after treatment, compared with PBS group.
For series [13], the system named is 4T1 solid tumor. Briefly: In vivo anti-tumor assay, 4T1 solid tumor model. More on the design: species or system BALB/c mice. To be noted: day 18. The gist of the method: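 Female BALB/c mice received 1 × 10^6 4T1 cells in the mammary pad. From day 5 they were grouped (n = 6) and dosed via tail vein with PBS or test preparations. Doses were GEM-equivalent 4 mg/kg and LMWH-equivalent 18.4 mg/kg, every 2 days for 5 doses. On day 18, tumours and major organs were taken for H&E staining.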

Series [14] can be described thus: Tail bleeding assay. In kind it is in vivo, BALB/c mice. To be noted: mice, i.v., LMWH-equivalent 20 mg/kg, 30 min after injection, versus PBS. The gist of the method:
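Mice were split into 3 groups (n = 3): PBS or test agents i.v. at LMWH-equivalent 20 mg/kg. At 30 min, 3 mm of tail tip was cut and the tail immersed in PBS at 37 °C. The endpoint was time to complete cessation of bleeding.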

[15] abbreviates: female, BALB/c, mouse, plasma, iv, 4 mg/kg.

Turning to `Cc1c(C)c2c(c(C)c1OC(=O)CCC(=O)Nc1ccn(C3OC(CO)C(O)C3(F)F)c(=O)n1)CCC(C)(CCCC(C)CCCC(C)CCCC(C)C)O2` (stereo not shown) [GT, GEM-TOS], the “long-term stability (appearance, particle size)” value in series [1] is “aggregated to form precipitates in 6 h”.
Triton: the “erythrocyte lysis (positive control)” value in series [2] is “complete cell lysis”.
Turning to `Cc1c(C)c2c(c(C)c1OC(=O)CCC(=O)O)CC[C@@](C)(CCC[C@H](C)CCC[C@H](C)CCCC(C)C)O2` [TOS, D-α-tocopherol succinate], the “secretion of MMP-9 in B16F10 cells” value in series [3] is listed as “inhibited”.
Take `CCCCCCCCCCCCCCCCCCN1C(=CC=CC=CC2=[N+](CCCCCCCCCCCCCCCCCC)c3ccccc3C2(C)C)C(C)(C)c2ccccc21` [free DiD, 1,1′-dioctadecyl-3,3,3′,3′-tetramethylindodicarbocyanine]: the “main site of signal” value in series [4] is listed as “mainly showed in liver”.
In the case of LMWH-TOS [LT], the “MMP-9 secreted by 4T1 cells” value in series [5] is reported as “significantly inhibited”. In addition, in [6], the “number of adhesive platelets on tumor cells” value is “significantly decreased”. Moreover, the “content of LMWH” value in [7] was 47%. Further, in series [8] (up to 250 μg/mL), the cell viability entry was “almost did not affect cell viability”.
With `Nc1ccn([C@@H]2O[C@H](CO)[C@@H](O)C2(F)F)c(=O)n1` [GEM, Gemcitabine], in [9] (setting [15]), the clearance (in general, a measure of how efficiently the substance is removed, as volume per time) is 5.67 mL/min/kg and the half-life (usually how long it takes for the measured level to halve) was 36.9 ± 2.22 min. In addition, the V1 in [9] (mice, i.v., GEM-equivalent 4 mg/kg, plasma GEM) is 0.027 ± 0.015 L/kg. Further, in series [10], the “scratch healing rate (in words, versus PBS)” value is “healing rates decreased”. Moreover, the “levels of CK (creatine kinase) in serum” value in series [11] is recorded as “increased”. Moreover, the “number of white blood cells (WBC) and neutrophilic granulocyte (Gran)” value in series [11] (compared with PBS group) is “decrease”. Also, the “HE staining of other organs” value in series [12] was “myocardial rupture and glomerular effusion”. For the same compound, the cytotoxicity entry in series [8] (MTT, 48 h) is given as “concentration-dependent cytotoxicity”. Further, in series [8] (concentration of GEM more than 0.037 μg/mL), the relative cytotoxicity entry was “more cytotoxic than GLT”.
low-molecular-weight heparin [LMWH]: in series [5], the “MMP-9 secreted by 4T1 cells” value is given as “did not have obvious effect”. Besides, the “HE staining of tumor” value in [13] was “retained their complete microstructures”. The bleeding time result in series [14] is on record as “no significant difference”. Besides, in series [10], the “scratch healing rate (in words, versus PBS)” value is “healing rates decreased”. For the same compound, the “number of adhesive platelets on tumor cells” value in series [6] is “significantly decreased”.
